# bCat KO growth – beta-catenin-lacking colon tumor cell growth suppression; 140,000 compounds, 1.5% hits; HCT116 beta-catenin knockout viability, CellTiter-Glo, 60 h; hits give low values; viability, % at 10 µM; AID 818;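 active = viability at or under a set limit, the compound median less 4 SD, cut at about 6% in these data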
# Dynein transport – dynein cargo transport inhibition; AID 1381; 3617.4 mouse cells, GR-EGFP nuclear translocation imaging; test concentration mostly 20 µM; stimulated with dexamethasone, 1 µM; hits give low values; z-score, hits read low; 220,000 compounds, 0.47% hits;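 active = plate z-score of nuclear minus cytoplasmic receptor signal below a set negative limit, without overly bright fluorescence or cell loss, cut at about -3.5 in these data, passing the limit was not always enough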;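 note: z-score of nuclear minus cytoplasmic ring GR-EGFP intensity difference per well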
#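 medium = tetracycline-free induction medium containing charcoal-stripped FBS | also added = 1.0 µM final dexamethasone stimulus | schedule = 48 h induction, 1 h compound, 30 min dex at 37 °C | technique = fixed, Hoechst-stained cells imaged at 10x for EGFP | measure = GR-EGFP nuclear translocation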
# PTEN del growth – PTEN-deleted cell growth suppression. HCT116 PTEN-null viability, CellTiter-Glo, 60 h; hits give low values. viability, % at 10 µM. 140,000 compounds, 1.2% hits;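 active = viability at or below a set limit, 4 SD under the median of all tested compounds, cut at about 3.7% in these data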;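 note: PTEN knockout HCT116 line with beta catenin targeted HCT116 as companion control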
# Lmaj promast – Leishmania major promastigote growth inhibition; inhibition, % at 10 µM; Leishmania major promastigotes, resazurin fluorescence viability; AID 1063; 200,000 compounds, 9% hits; in the data active = inhibition above about 50%;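 note: promastigotes grown with compound for 44 hours at 28 °C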
# Autophagy HCS – autophagy modulation, high-content screen; MEF GFP-LC3 puncta imaging; test concentration mostly 10 µM; calls only at 10 µM (by protocol); 190,000 compounds, 0.98% hits; AID 463193;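 active = percentage of spot-positive cells more than 3 SD above its plate mean, without a fluorescence outlier flag or 80% toxicity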
# Numbers stand for hits; . = inactive; / = no result given; + = active, no number. The list is not random: actives were taken first. Their share in the collection is about 9.2%.
SMILES,bCat KO growth,Dynein transport,PTEN del growth,Lmaj promast,Autophagy HCS
O=C(COc1ccc2ccc(=O)oc2c1)c1ccccc1,/,.,/,/,/
CC(C)NC(=O)c1sc2nc3c(c(-c4cccs4)c2c1N)CN(C)CC3,.,.,.,.,.
COc1ccc(C)cc1S(=O)(=O)N(C)CC(=O)Nc1ccc2c(c1)OCO2,.,.,.,.,.
COC(=O)C1=C(C)N(Cc2ccc(C)cc2)C(=O)/C1=C\c1ccc(O)c(OC)c1,.,.,.,.,.
Cc1ccc(S(=O)(=O)c2ccc(Cl)cc2)cc1S(=O)(=O)N1CCN(C)CC1,.,.,.,99,.
COc1cc(/C=C2\SC(=S)NC2=O)ccc1OS(=O)(=O)c1ccccc1,.,.,.,62.8,.
Cc1ccc(-n2c(SCC(=O)NCc3ccco3)nc3c([nH]c4ccccc43)c2=O)cc1,/,.,/,.,.
Cc1cccc(CSCCNC(=O)c2ccc(CN3CCOCC3)cc2)c1,.,.,.,86,.
CC1CN(Cc2ccc(Cl)cc2Cl)CC(C)O1 (stereo not given),.,.,.,.,.
CCOC(=O)c1c(C)[nH]c(C(=O)OCC(=O)Nc2cc(C)c(Cl)cc2OC)c1C,1.6,.,1.5,.,+
COC(=O)CNC(=O)c1cccc(-c2ccc(OC)cc2)c1,/,.,/,.,.
CCOC(=O)C1=C(N)OC2=C(C(=O)CC(C)C2)C1c1cccnc1 (stereo not given),.,.,.,70,.
Cc1cc(=O)oc2cc(OCc3ccc(C(=O)N4CCN(c5ccc([N+](=O)[O-])cc5)CC4)cc3)ccc12,.,.,.,.,.
O=C(/C=C/c1ccco1)NC(=S)Nc1ccccc1N1CCCC1,/,.,/,.,.
COc1ccc(NC(=O)CSc2ccccc2)c([N+](=O)[O-])c1,/,.,/,.,.
CCN1CCN(c2ncnc3c2cnn3-c2ccc(Cl)cc2)CC1,/,.,/,/,/
CC1=C(C(=O)OC2CCCCCCC2)C(c2cc3c(cc2Br)OCO3)CC(=O)N1 (stereo not given),.,.,.,.,.
Cc1[nH]c(=O)[nH]c(=O)c1/C=C/C(=O)O,/,.,/,/,/
CC(C)n1c(NCc2ccc(Cl)cc2)nc2ccccc21,/,.,/,/,/
CN1CCN(C(=S)NC(=O)c2ccc(Cl)cc2)CC1,/,.,/,.,.
COC(=O)c1[nH]c2ccc(C)cc2c1NC(=O)CN1CCC(C)CC1,.,.,.,.,.
COc1ccc(NC(=O)COC(=O)c2cc(SC)ccc2Cl)c(OC)c1,.,.,.,.,.
CCCCCCOc1ccc(/C=c2\s/c(=C(/C#N)C(=O)NCc3ccco3)n(-c3ccccc3)c2=O)cc1,4.7,.,.,.,+
CCOc1ccc(S(=O)(=O)N(C)c2ccc(OCC(=O)NCC3CCCO3)cc2)cc1 (stereo not given),/,.,/,.,.
COc1ccccc1NC(=O)c1cnc(Nc2ccccc2OC)c2ccccc12,.,.,.,95,.
SMILES,bCat KO growth,Dynein transport,PTEN del growth,Lmaj promast,Autophagy HCS
COc1cc(/C=C/C(=O)N2CCCc3ccccc32)cc(OC)c1OC,.,.,.,50,.
CCOC(=O)c1c(-c2ccc(C)cc2)csc1NC(=O)CCN1CCOCC1,.,.,.,97.2,.
COc1ccc(NC(=O)CSc2nc3ccccc3n2-c2ccccc2)c([N+](=O)[O-])c1,.,.,.,70,.
CC(Cc1ccccc1)C(=O)NCc1ccncc1 (stereo not given),.,.,.,.,.
CN(C)CCNC(=O)C(=O)c1c(-c2ccccc2)cc2ccccn12,/,.,/,.,.
CCc1cc2c(=O)[nH]c(-c3ccccn3)nc2s1,2.5,.,2.3,98.6,.
COc1ccc(C(=O)/C=C/C(=O)N(Cc2ccccc2)C(C(=O)NC2CCCCC2)c2ccncc2)c(O)c1 (stereo not given),.,.,.,93,.
CC(=O)NC(c1ccccc1)c1cc([N+](=O)[O-])c2cccnc2c1O (stereo not given),/,.,/,.,.
Cc1ccc(N(CC(=O)Nc2ccccc2-c2ccccc2)S(=O)(=O)c2ccccc2)c(C)c1,.,.,.,.,.
CCOC(=O)CSc1nnc2n1C(C)(C)Cc1ccccc1-2,.,.,.,.,.
CCOC(=O)C1=C(CNCCc2ccc(Cl)cc2)NC(=O)NC1c1ccc2c(c1)OCO2 (stereo not given),.,.,.,80,.
O=C(Nc1nc(-c2ccccc2)cs1)c1ccc(S(=O)(=O)N2CCc3ccccc32)cc1,.,.,.,99,.
N#C/C(=C\c1ccc(OCC(N)=O)cc1)c1ccccc1,.,.,.,58,.
CN(C)S(=O)(=O)c1cc(NC(=O)CN2CCNC(=O)C2)ccc1Cl,.,.,.,59.9,.
CCN(CC)C(=O)c1sc(N2C(=O)Nc3ccccc3N2O)c(C(=O)OC)c1C,/,.,/,.,.
CCCn1c(=O)c2ccccc2n2c(SCc3cc(=O)oc4ccc5ccccc5c34)nnc12,.,.,.,62.5,.
COc1ccc(CN2C3CCCC2CC(NC(=O)Nc2ccccc2C)C3)cc1 (stereo not given),.,.,.,85.0,.
CCc1ccc(C(=O)CSc2nc3ccccc3c(=O)[nH]2)cc1,.,.,.,98.1,.
CCN1CCN(C(=S)c2ccc(Cl)c(Cl)c2)CC1,.,.,.,90,.
COc1ccc(NC(C)C(=O)Nc2cc(C(F)(F)F)ccc2N2CCOCC2)c(OC)c1 (stereo not given),.,.,.,72.1,.
Cc1cc(C)nc(NCCCc2ccccc2)n1,.,.,.,.,.
Cc1ccc2c(c1)N(CC(=O)OCC(=O)NCc1ccccc1)C(=O)CO2,/,.,/,.,.
Nc1ccc(C(=O)Nc2ccc(NC(=O)c3ccco3)c(O)c2)cc1,/,.,/,/,/
S=C(NC1CCCCC1)N1CCN(C/C=C/c2ccccc2)CC1,.,.,.,94,.
Cc1ccc(S(=O)(=O)N(CC(=O)N2CCC(C)CC2)Cc2ccccc2F)cc1,.,.,.,82.0,.
SMILES,bCat KO growth,Dynein transport,PTEN del growth,Lmaj promast,Autophagy HCS
COc1ccc(CNC(=O)CN(C(=O)CCC(=O)Nc2ccccn2)c2cccc(C)c2)cc1,/,.,/,50,.
COc1ccc(CCNC(=O)c2ccc(Cl)c(S(=O)(=O)N(C)c3ccccc3)c2)cc1,.,.,.,98,.
COc1ccc(CNC(=O)CSc2nnc(C(F)(F)F)n2C)cc1,/,.,/,.,.
Cc1onc(-c2ccccc2)c1C(=O)N1CCCc2ccccc21,.,.,.,98.4,/
O=C(Nc1ncc(Cc2cccc(Cl)c2)s1)c1cccs1,.,.,.,84.1,.
CCOC(=O)C1=C(C)NC(=O)/C1=C\N(C)C,/,.,/,.,.
O=C(Nc1ccc(N2CCCCC2)c(Cl)c1)c1ccc(N2CCOCC2)c([N+](=O)[O-])c1,.,.,.,93,.

# Bioassay records as filed in PubChem BioAssay.
